Molecules are shown by their SMILES. The source made the active and inactive calls. The calls are words filed in the database; no cut-off is given here.

As usually defined, the IC50 is the midpoint of a concentration-inhibition curve. A high value points to lower potency. Usually inhibition stands for the share of the control response that was lost under treatment.

Data set [1] is described as follows: Antioxidant activity assessed as trolox equivalent of AAPH radical scavenging activity at 10 uM preincubated for 10 mins followed by AAPH challenge measured every min for 120 mins by ORAC-FL assay. Type of data set: functional. A digest of the protocol: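 Test compound and fluorescein (70 nM final) in 75 mM phosphate buffer pH 7.4, preincubated 10 min at 37 °C, then AAPH (40 mM solution) added. Fluorescence read every minute for 120 min (ex 485/em 520 nm). Curves normalized to buffer blank. […] Triplicate wells, at least three independent runs.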

The target of data set [2] is T1, Amyloid-beta precursor protein (Homo sapiens, UniProt P05067).
T1 sequence (P05067 whole entry): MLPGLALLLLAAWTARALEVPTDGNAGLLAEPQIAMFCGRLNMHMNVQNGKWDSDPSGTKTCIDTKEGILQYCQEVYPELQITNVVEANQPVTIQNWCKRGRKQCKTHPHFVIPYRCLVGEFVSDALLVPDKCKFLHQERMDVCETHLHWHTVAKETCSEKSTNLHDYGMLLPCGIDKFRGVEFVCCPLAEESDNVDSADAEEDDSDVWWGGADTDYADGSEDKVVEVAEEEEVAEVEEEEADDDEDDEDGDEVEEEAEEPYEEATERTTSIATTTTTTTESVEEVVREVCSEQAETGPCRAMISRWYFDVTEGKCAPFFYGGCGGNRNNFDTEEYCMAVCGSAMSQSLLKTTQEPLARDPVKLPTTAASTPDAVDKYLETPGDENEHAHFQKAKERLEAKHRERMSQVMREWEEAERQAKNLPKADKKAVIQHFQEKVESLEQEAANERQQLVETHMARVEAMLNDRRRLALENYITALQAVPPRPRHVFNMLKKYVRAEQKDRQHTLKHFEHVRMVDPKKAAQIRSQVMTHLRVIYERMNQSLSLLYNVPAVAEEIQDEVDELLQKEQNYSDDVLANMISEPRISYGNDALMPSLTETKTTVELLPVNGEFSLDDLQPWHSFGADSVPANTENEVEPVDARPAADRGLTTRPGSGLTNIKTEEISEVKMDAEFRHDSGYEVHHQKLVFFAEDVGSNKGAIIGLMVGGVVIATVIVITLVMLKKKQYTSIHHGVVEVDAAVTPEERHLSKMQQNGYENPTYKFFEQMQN
In data set [3] the target is T1, Amyloid-beta precursor protein. The settings on record: at 20 µM.
The target is the same in data set [4]. The experiment in a line: Inhibition of Cu2+-induced amyloid beta (1 to 42) aggregation (unknown origin) at 50 uM after 24 hrs by transmission electron microscopic analysis. A digest of the protocol: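 Aβ1−42 (25 μM) with Cu2+ (25 μM) and compound (50 μM) in HEPES pH 6.6/150 μM NaCl, incubated at 37 °C for 24 h. Aliquots put on carbon-coated grid for 2 min, stained with 1% uranyl acetate for 2 min, and imaged by TEM.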

Data set [5] has the same target. Briefly: Inhibition of amyloid beta (1 to 42) fibril formation (unknown origin) at 20 uM after 24 hrs by transmission electron microscopic analysis. A digest of the protocol: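 Aβ1−42 (25 μM) incubated with compound (20 μM) at 37 °C for 24 h in 10 mM phosphate pH 7.4. Grid loaded for 2 min, stained with 1% uranyl acetate for 2 min, and imaged by TEM.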
A short description of data set [6]: Metal chelating activity of the compound assessed as Fe2+ complex formation at 20 uM after 30 mins by UV-vis spectrometry. It is filed as functional. A digest of the protocol:
(§1)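 Absorption spectra of compound (20 μM final) alone or with metal salt (40 μM final; CuSO4, FeSO4 or ZnCl2) after 30 min in 20% ethanol/buffer (20 mM HEPES, 150 mM NaCl, pH 7.4). Recorded at room temperature by UV−vis.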

Data set [7] deals with SH-SY5Y. Briefly: Antioxidant activity in human SH-SY5Y cells assessed as decrease in t-BuOOH-induced intracellular ROS production at 2.5 to 10 uM incubated for 24 hrs prior to t-BuOOH challenge measured after 30 mins by DCFHDA-based fluorescence assay. Type of data set: functional, cell-based. An outline of the steps: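 SH-SY5Y cells (DMEM, 10% FCS, 37 °C, 5% CO2) seeded 1 × 10^4/well and grown 24 h. Compound added for 24 h; Trolox control at 5, 10, 20 μM. Cells are then washed, loaded with 5 μM DCFH-DA in PBS for 30 min, and challenged with 0.1 mM t-BuOOH for 30 min. Fluorescence read at ex 485/em 535 nm. Result is % of control by formula; three independent experiments in sextuplicate.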

The target in data set [8] is T1, Amyloid-beta precursor protein. Briefly: Induction of disaggregation of Cu2+-induced amyloid beta (1 to 42) fibril (unknown origin) at 50 uM after 24 hrs by thioflavin T fluorescence assay relative to control. An outline of the steps:
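Aβ1−42 (25 μM final) in 20 μM HEPES pH 6.6, 150 μM NaCl, preincubated with Cu2+ (25 μM) for 24 h at 37 °C. Compound (50 μM final) then added for another 24 h at 37 °C. Sample diluted into 50 mM glycine−NaOH pH 8.0 with 5 μM ThT; fluorescence read after 5 min at ex 450/em 485 nm.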

For data set [9] the target is unchanged. Briefly: Induction of disaggregation of Cu2+-induced amyloid beta (1 to 42) fibril (unknown origin) at 50 uM after 24 hrs by transmission electron microscopic analysis. An outline of the steps:
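Cu2+-induced fibrils formed from Aβ1−42 (25 μM) with Cu2+ (25 μM) at 37 °C for 24 h in HEPES pH 6.6/NaCl, then treated with compound (50 μM) at 37 °C for 24 h. Aliquots placed on carbon-coated grid for 2 min, stained with 1% uranyl acetate for 2 min, and imaged by TEM.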

A short description of data set [10]: Metal chelating activity of the compound assessed as Cu2+ complex formation by Job's method. Type of data set: functional. A digest of the protocol: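 Job's method: solutions held at constant total compound + CuSO4 concentration with varied mole fraction, in ethanol/HEPES buffer pH 7.4. UV absorbance change plotted against mole fraction; stoichiometry taken from the intersection of the straight lines.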

A short description of data set [11]: Metal chelating activity of the compound assessed as Zn2+ complex formation at 20 uM after 30 mins by UV-vis spectrometry. It is filed as functional. An outline of the steps: as §1
Data set [12] concerns the target T1, Amyloid-beta precursor protein. Briefly: Inhibition of Cu2+-induced amyloid beta (1 to 42) aggregation (unknown origin) at 50 uM after 24 hrs by thioflavin T fluorescence assay relative to untreated control. An outline of the steps: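 Aβ1−42 (25 μM final) in 20 μM HEPES pH 6.6, 150 μM NaCl, with Cu2+ (25 μM final) and compound (50 μM final). Incubated at 37 °C for 24 h, then diluted into 50 mM glycine−NaOH pH 8.0 with 5 μM ThT. Fluorescence read at ex 450/em 485 nm after 5 min; inhibition calculated as (1 − IFi/IFc) × 100 after background subtraction.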

Data set [13] is described as follows: Metal chelating activity of the compound assessed as Cu2+ complex formation at 20 uM after 30 mins by UV-vis spectrometry. It is filed as functional. A digest of the protocol:
as §1

Data set [14] has as its target T1, Amyloid-beta precursor protein. Briefly: Induction of disaggregation of self-mediated amyloid beta (1 to 42) fibril (unknown origin) at 25 uM after 24 hrs by transmission electron microscopic analysis.
A short description of data set [15]: Metal chelating activity of the compound assessed as Fe3+ complex formation at 20 uM after 30 mins by UV-vis spectrometry. Type of data set: functional.
Data set [16] has as its target T1, Amyloid-beta precursor protein. Briefly: Induction of disaggregation of self-mediated amyloid beta (1 to 42) fibril (unknown origin) at 25 uM after 24 hrs by thioflavin T fluorescence assay relative to control.
In data set [17] the target is Acetylcholinesterase (Electrophorus electricus, UniProt O42275). The experiment in a line: Inhibition of electric eel AChE using acetylthiocholine chloride as substrate preincubated for 15 mins followed by substrate addition measured every 1 min by Ellman's method. An outline of the steps: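 Ellman method in 0.1 M potassium phosphate buffer, pH 8.0, 1 mL assay containing DTNB and thiocholine substrate (each 50 μL of 0.01 M stock). Enzyme (AChE stock 2.0 units/mL) preincubated with compound 15 min at 37 °C, then substrate added. A412 read at 1 min intervals at 37 °C. Each concentration in triplicate. IC50 from at least three experiments.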
Sequence of Acetylcholinesterase (O42275 whole entry): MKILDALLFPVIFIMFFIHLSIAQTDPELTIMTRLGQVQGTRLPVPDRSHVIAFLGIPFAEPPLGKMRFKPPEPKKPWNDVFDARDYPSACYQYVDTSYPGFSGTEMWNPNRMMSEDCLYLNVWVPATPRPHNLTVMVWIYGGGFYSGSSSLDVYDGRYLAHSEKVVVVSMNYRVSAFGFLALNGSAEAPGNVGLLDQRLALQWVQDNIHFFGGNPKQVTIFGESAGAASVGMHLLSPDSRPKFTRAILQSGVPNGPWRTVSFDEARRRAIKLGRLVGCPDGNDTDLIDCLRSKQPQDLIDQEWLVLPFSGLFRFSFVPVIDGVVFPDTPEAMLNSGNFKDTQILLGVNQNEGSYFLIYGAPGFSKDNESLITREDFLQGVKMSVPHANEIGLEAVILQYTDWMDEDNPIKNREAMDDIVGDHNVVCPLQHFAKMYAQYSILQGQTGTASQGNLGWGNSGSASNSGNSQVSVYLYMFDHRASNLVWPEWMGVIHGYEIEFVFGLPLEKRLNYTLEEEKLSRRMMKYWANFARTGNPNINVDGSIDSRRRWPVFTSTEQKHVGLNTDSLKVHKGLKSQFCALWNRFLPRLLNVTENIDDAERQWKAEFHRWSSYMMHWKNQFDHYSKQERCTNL
(In Ellman's method for cholinesterases, released thiocholine reacts with DTNB.)

The nature of data set [18]: Permeability of the compound at 100 ug/mL after 10 hrs by PAMPA. It is filed as ADME. The settings on record: read-out: permeability. A digest of the protocol:
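PAMPA-BBB: filter coated with porcine brain lipid in dodecane (20 mg/mL); acceptor is PBS/EtOH 7:3. Compound taken from 5 mg/mL DMSO stock and diluted to 100 μg/mL final in PBS/EtOH, then incubated 10 h at 25 °C. Acceptor concentration measured by UV at five wavelengths, four wells, at least three runs; Pe calculated by equation.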
In general terms: PAMPA measures passive passage across an artificial lipid membrane.

For the compound `CCCNc1ccc(O)c(CNc2ccc(/C=C/c3cc(OC)cc(OC)c3)cc2)c1`, the Activity in data set [1] worked out at 2.91 equiv. In data set [2], the half-maximal inhibitory concentration (IC50) was found to be 13.1 µM. The inhibition in data set [3] came to 62.5%.
With `COc1cc(/C=C/c2ccc(NCc3ccccc3N(C)C)cc2)cc(OC)c1`, in [1], the Activity was determined as 5.87 equiv. Besides, in data set [3], the inhibition amounted to 7.17%.
Consider `COc1ccc(/C=C/c2ccc(NCc3cc(N(C)C)ccc3O)cc2)cc1`, for which the Activity in data set [1] worked out at 2.37 equiv. This compound returned a half-inhibitory concentration (IC50) in data set [2] of 12.2 µM. The compound also displayed an inhibition in data set [3] of 71.2%.
For `COc1cc(/C=C/c2ccc(NCc3cc([N+](=O)[O-])ccc3O)cc2)cc(OC)c1`, the Activity in data set [1] came out at 2.51 equiv. The compound further showed an inhibition in data set [3] of 46.5%.
As for `COc1cc(/C=C/c2ccc(NCc3ccccc3O)cc2)cc(OC)c1`, the Activity in data set [1] is 3.67 equiv. Besides, the inhibition in data set [3] worked out at 20.7%.
For `COc1cc(/C=C/c2ccc(NCc3cc(N(C)C)ccc3O)cc2)cc(OC)c1`, the inhibition entry in data set [4] and in [5] was “Active” throughout. For the same compound, the result in data set [6], in [7], in data set [9], in data set [10], in data set [11] and in data set [13] was Active. Also, the result in data set [14] and in data set [15] was Active. Moreover, the Activity in data set [1] turned out to be 4.72 equiv; in data set [8], 88.8%; in data set [16] it was 67%. Also, the inhibition in [12] turned out to be 87.5%; in [3], 79.5%.
As to `CN(C)c1ccc(O)c(CNc2ccc(/C=C/c3cc(O)cc(O)c3)cc2)c1`, the inhibition entry in [4] and in data set [5] was “Active” throughout. The result in [6], in data set [7], in data set [9], in [10], in data set [11] and in [13] was Active. In addition, the result in data set [14] and in data set [15] was Active. Further, the Activity in data set [1] was determined as 4.7 equiv; in data set [8], 85.9%; in [16] it was 82%. Also, the inhibition came out at 94.2% in data set [12] and 78.1% in data set [3].
`CN(C)c1ccccc1CNc1ccc(/C=C/c2cc(O)cc(O)c2)cc1`: the Activity in data set [1] turned out to be 3.57 equiv. The 50% inhibitory concentration (IC50) in data set [2] turned out to be 14.2 µM. The inhibition in data set [3] turned out to be 62.4%.
Regarding `COc1cc(/C=C/c2ccc(NCc3ccccc3OC)cc2)cc(OC)c1`, the Activity in data set [1] came to 3.67 equiv. Further, the inhibition in data set [3] was found to be 6.9%.
`C#CCN[C@@H]1CCc2ccc(OC(=O)N(C)CC)cc21` [LADOSTIGIL] showed a half-inhibitory concentration (IC50) in [17] of 50 µM.
Regarding `Oc1cc(O)cc(/C=C/c2ccc(NCc3ccccc3O)cc2)c1`, the Activity in data set [1] came out at 6.27 equiv. In data set [2], this compound gave a half-maximal inhibitory concentration (IC50) of 10.2 µM. For the same compound, in data set [3], the inhibition worked out at 68.1%.
On to `COc1cc(/C=C/c2ccc(NCc3cc(Cl)ccc3O)cc2)cc(OC)c1`, for which the Activity in data set [1] came to 4.12 equiv. Besides, the inhibition in [3] worked out at 31.3%.
For the compound `COc1cc(/C=C/c2ccc(NCc3cc[nH]c3)cc2)cc(OC)c1`, the Activity in [1] is 3.51 equiv. The same compound showed an inhibition in data set [3] of 13.6%.
In the case of `Oc1ccc(/C=C/c2cc(O)cc(O)c2)cc1`, the values for the Activity in data set [8] and in data set [16] were 86.4% and 61%, respectively. For the same compound, the inhibition in data set [12] is 78.9%; in data set [3], 69.7%. In addition, the outcome in data set [14] was Active.
On to `COc1cc(/C=C/c2ccc(NCc3ccc(OC)cc3O)cc2)cc(OC)c1`, for which the Activity in [1] was 3.32 equiv. The same compound displayed an inhibition in [3] of 3.98%.
On to `COc1cc(/C=C/c2ccc(NCc3cc(NC(C)C)ccc3O)cc2)cc(OC)c1`, for which the Activity in [1] was found to be 2.73 equiv. In addition, the half-maximal inhibitory concentration (IC50) in [2] came to 18.4 µM. This compound came in with an inhibition in data set [3] of 50.2%.
In the case of `COc1cc(/C=C/c2ccc(NCc3cccc(OC)c3O)cc2)cc(OC)c1`, the Activity in [1] was 4.54 equiv. In [3], this compound returned an inhibition of 18.1%.
Take `COc1cc(/C=C/c2ccc(NCc3c[nH]c4ccccc34)cc2)cc(OC)c1`: in data set [1], the Activity was determined as 3.67 equiv. The compound also came in with an inhibition in [3] of 24.1%.
Turning to `CN(C)c1ccc(O)c(CNc2ccc(/C=C/c3cc(O)cc(O)c3)cc2)c1.Cl`, in data set [18], the Papp at 10 h, 100 ug/mL came out at 2.55 ×10⁻⁶ cm/s.
On the same count and under the same terms, under `COc1cc(/C=C/c2ccc(NCc3cc(N(C)C)ccc3O)cc2)cc(OC)c1.Cl` stands 7.13 ×10⁻⁶ cm/s.
`O=[N+]([O-])c1ccc(O)c(CNc2ccc(/C=C/c3cc(O)cc(O)c3)cc2)c1`: in [1], the Activity was 4.23 equiv. In addition, 7.06 µM corresponded to half-maximal inhibition in data set [2] (IC50). The compound also displayed an inhibition in data set [3] of 71.5%.
In the case of `CN(C)c1ccc(/C=C/c2ccc(NCc3cc(N(C)C)ccc3O)cc2)cc1`, the Activity in data set [1] was determined as 3.86 equiv. In [2], the concentration for half-maximal inhibition (IC50) amounted to 10.7 µM. The inhibition in [3] was 69.1%.
Turning to `Oc1c(I)cc(Cl)c2cccnc12`, the Activity in data set [8] was determined as 41%; in data set [16], 16.5%. Also, the inhibition in data set [12] turned out to be 70.9%; in [3] it was 37.8%. The outcome in [14] was Active.
For `Oc1cc(O)cc(/C=C/c2ccc(NCc3cccc(O)c3O)cc2)c1`, the Activity in data set [1] amounted to 3.26 equiv. For the same compound, in [2], the 50% inhibitory concentration (IC50) was determined as 7.87 µM. In data set [3], this compound gave an inhibition of 78.8%.
In the same order, the values of `COc1cc(/C=C/c2ccc(NCc3cc(NCC(C)C)ccc3O)cc2)cc(OC)c1` are 4.51 equiv, 10.3 µM and 67%.
